Key:
[1] = Efflux ratio of apparent permeability across basal to apical membrane over apical to basal membrane in human Caco-2 cells at 100 uM incubated fro 120 mins by spectroscopy; format: ADME, cell-based
Method in brief: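 Caco-2 grown 21 days on Transwell filters, with TEER checked daily (above 1000 Ω taken as optimal). Washed in HBSS and equilibrated 30 min at 37 °C, then compound at 100 µM added to the donor side (apical or basolateral), with fresh HBSS on the receiver side, for 120 min at 37 °C. Acceptor concentration by UV spectroscopy gives Papp (nm/s). Ratio = Papp BA/AB, three experiments in duplicate.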

[2] = molecular target: Multidrug resistance-associated protein 1 (Homo sapiens, UniProt P33527); assay: Inhibition of MRP1 (unknown origin) overexpressed in MDCK cells using Calcein-AM as substrate preincubated for 30 mins followed by substrate addition measured after 30 mins by fluorescence based assay; format: cell-based
Chain of Multidrug resistance-associated protein 1 (P33527 whole entry): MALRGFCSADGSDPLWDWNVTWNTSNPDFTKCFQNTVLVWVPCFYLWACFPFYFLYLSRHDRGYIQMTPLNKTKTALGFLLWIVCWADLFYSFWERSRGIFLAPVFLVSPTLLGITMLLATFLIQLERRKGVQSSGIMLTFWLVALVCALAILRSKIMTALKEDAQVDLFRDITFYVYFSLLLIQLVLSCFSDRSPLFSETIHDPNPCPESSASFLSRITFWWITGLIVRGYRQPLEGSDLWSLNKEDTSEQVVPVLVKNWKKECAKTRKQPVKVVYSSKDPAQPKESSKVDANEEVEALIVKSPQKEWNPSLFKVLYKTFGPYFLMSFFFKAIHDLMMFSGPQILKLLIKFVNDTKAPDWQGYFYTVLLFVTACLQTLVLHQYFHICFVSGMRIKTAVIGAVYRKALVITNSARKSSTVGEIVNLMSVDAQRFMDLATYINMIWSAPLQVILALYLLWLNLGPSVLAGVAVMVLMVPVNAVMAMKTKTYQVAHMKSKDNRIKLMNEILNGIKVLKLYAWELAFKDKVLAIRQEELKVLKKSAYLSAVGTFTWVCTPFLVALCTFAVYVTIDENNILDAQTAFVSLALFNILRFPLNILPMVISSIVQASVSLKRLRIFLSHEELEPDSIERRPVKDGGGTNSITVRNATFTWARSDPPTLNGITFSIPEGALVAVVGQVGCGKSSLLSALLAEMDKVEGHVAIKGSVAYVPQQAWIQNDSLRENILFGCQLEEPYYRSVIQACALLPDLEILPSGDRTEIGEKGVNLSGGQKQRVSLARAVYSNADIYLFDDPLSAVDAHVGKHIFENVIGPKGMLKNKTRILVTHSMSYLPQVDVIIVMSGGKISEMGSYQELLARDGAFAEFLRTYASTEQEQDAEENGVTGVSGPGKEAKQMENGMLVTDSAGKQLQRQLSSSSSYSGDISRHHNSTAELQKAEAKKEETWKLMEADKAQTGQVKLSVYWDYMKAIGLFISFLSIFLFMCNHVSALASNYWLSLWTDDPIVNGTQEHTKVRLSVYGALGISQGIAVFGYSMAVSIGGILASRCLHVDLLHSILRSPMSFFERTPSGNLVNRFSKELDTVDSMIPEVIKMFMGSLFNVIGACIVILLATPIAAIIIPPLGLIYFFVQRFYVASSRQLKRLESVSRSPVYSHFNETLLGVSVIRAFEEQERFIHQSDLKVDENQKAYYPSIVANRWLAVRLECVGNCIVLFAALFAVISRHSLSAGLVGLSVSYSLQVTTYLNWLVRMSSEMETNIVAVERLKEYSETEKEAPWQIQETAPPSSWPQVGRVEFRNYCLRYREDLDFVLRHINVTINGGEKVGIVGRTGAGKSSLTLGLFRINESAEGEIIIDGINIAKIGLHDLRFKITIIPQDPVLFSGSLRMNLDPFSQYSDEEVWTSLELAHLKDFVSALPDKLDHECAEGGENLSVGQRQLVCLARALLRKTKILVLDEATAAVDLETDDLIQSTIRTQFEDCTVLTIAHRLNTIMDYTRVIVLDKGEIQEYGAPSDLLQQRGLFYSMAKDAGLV
Method in brief: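 MDCK-MRP1 cells, 30 000/well, grown overnight, then treated with compound (final 0.01 nM–100 µM, lower for very potent ones) in medium for 30 min at 37 °C. Calcein-AM added at 2.5 µM final for 30 min, then three ice-cold PBS washes. Fluorescence read at 485/535 nm against untreated cells. EC50 from fluorescence increase versus log dose, mean ± SEM of three experiments in duplicate.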

[3] = molecular target: T1, Broad substrate specificity ATP-binding cassette transporter ABCG2 (Homo sapiens, UniProt Q9UNQ0); assay: Inhibition of BCRP (unknown origin) overexpressed in MDCK cells using Hoechst 33342 as substrate preincubated for 30 mins followed by substrate addition measured after 30 mins by fluorescence based assay; format: cell-based
T1 sequence (Q9UNQ0 whole entry): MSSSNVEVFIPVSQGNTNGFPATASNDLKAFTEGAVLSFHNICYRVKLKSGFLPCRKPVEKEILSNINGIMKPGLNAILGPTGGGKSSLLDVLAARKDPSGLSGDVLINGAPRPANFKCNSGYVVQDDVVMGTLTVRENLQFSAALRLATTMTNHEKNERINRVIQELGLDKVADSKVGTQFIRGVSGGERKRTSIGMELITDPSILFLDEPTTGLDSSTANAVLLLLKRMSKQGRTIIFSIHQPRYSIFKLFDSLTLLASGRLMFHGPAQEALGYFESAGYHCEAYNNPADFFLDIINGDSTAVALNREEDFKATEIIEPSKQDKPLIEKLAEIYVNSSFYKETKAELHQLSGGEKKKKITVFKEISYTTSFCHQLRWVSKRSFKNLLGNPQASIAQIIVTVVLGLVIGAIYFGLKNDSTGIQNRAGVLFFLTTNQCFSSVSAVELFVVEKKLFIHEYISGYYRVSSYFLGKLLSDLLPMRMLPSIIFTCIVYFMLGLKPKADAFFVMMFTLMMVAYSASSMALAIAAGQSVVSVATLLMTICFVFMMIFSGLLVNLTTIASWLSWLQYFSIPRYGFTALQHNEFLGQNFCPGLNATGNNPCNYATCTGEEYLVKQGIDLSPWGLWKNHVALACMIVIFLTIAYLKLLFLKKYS

HT-29 = assay: Antiproliferative activity against human HT-29 cells at 1 to 10 uM incubated for 48 hrs relative to control; format: functional; conditions: dose 1-10 µM
Method in brief: (§1)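 Compound alone (1 μM and 10 μM), 48 h, on HT29 or on HT29/DX (the latter kept in 100 nM doxorubicin to hold resistance). Cells seeded 10 000/well, compound added after 24 h. Viability by MTT (0.5 mg/mL, 3–4 h), formazan in DMSO/EtOH 1:1, absorbance 570/630 nm. Three independent experiments in duplicate.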

[4] = molecular target: ATP-dependent translocase ABCB1 (Homo sapiens, UniProt P08183); assay: Inhibition of MDR1 (unknown origin) overexpressed in MDCK cells using Calcein-AM as substrate preincubated for 30 mins followed by substrate addition measured after 30 mins by fluorescence based assay; format: cell-based
Chain of ATP-dependent translocase ABCB1 (P08183 whole entry): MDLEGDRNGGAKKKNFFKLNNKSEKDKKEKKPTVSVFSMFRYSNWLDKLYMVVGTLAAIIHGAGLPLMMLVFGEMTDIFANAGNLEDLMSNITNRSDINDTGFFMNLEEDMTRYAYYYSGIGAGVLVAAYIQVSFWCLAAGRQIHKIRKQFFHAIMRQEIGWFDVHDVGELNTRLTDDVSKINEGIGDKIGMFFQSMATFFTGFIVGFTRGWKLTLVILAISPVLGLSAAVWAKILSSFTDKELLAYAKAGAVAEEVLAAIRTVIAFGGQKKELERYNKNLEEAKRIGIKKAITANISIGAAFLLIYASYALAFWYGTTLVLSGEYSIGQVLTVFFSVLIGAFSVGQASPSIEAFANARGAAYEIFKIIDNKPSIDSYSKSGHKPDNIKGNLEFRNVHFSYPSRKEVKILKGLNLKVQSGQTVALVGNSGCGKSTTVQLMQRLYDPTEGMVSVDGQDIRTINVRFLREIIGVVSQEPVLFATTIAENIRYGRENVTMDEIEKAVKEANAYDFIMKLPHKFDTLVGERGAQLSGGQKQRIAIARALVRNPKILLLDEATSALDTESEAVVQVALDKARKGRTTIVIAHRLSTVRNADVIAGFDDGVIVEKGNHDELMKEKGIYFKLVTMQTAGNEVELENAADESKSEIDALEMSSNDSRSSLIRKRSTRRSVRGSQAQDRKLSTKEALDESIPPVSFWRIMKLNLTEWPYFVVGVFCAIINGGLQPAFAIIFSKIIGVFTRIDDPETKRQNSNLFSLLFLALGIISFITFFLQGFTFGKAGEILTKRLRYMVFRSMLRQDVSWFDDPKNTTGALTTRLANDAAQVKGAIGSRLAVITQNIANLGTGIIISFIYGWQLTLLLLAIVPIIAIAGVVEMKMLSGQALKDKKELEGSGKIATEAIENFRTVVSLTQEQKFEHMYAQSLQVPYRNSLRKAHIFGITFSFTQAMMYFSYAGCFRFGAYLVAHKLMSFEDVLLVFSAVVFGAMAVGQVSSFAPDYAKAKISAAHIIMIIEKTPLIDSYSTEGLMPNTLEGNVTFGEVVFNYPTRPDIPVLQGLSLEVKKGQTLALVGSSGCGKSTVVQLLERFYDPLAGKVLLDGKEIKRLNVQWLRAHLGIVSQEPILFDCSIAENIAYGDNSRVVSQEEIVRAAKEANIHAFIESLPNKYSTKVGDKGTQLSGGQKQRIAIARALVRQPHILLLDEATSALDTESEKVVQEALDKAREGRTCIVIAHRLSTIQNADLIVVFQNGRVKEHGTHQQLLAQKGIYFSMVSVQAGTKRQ

[5] = Antiproliferative activity against doxorubicin-resistant human HT-29 cells at 1 to 10 uM incubated for 48 hrs relative to control; format: functional, doxorubicin-resistant human HT-29 cell; conditions: dose 1-10 µM; method in brief: as §1
[6] = Potentiation of DOX-induced cytotoxicity against doxorubicin-resistant human HT-29 cells assessed as reduction in cell viability at 10 uM incubated for 48 hrs relative to control; format: functional, doxorubicin-resistant human HT-29 cell
Method in brief: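 HT29/DX cells (10 000/well) were given compound at 1 or 10 µM together with 5 µM doxorubicin 24 h after seeding. After 48 h, viability by MTT (0.5 mg/mL, 3–4 h, 37 °C), read at 570/630 nm against untreated cells. Three independent experiments, technical duplicates; one-way ANOVA.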

efflux ratio at 2 h, 100 µM [1]	EC50 [2] [µM]	EC50 [3] [µM]	EC50 [4] [nM]	Structure (SMILES)	Activity (HT-29) [%]	Activity [5] [%]	Activity [6] [%]
22	–	–	–	COc1cc2c(cc1OC)CN(CCc1ccc(NC(=O)c3cc(OC)c(OC)cc3NC(=O)c3cnc4ccccc4c3)cc1)CC2	–	–	–
–	> 100	–	–	COc1cc2c(cc1OC)CN(CCc1ccc(NC(=O)c3cccc4c(=O)c5cccc(OC)c5[nH]c34)cc1)CC2	–	–	–
–	> 100	> 100	–	COc1cc2c(cc1OC)CN(CCc1ccc(-c3nnc(-c4c(OC)cccc4OC)o3)cc1)CC2	–	–	–
–	> 100	–	–	COc1cc2c(cc1OC)CN(CCc1ccc(-c3nnc(/C=C/c4cc(OC)c(OC)c(OC)c4)o3)cc1)CC2	–	–	–
9.7	> 100	> 100	46	COc1cc2c(cc1OC)CN(CCc1ccc(-c3nnc(-c4c(OC)c(OC)cc5ccccc45)o3)cc1)CC2	~10	~10	–
6.8	> 100	> 100	400	COc1cc2c(cc1OC)CN(CCc1ccc(-c3nnc(-c4cccc(OC)c4OC)o3)cc1)CC2	~10	~10	–
–	> 100	–	5270	COc1cc2c(cc1OC)CN(CCc1ccc(-n3nnnc3/C=C/c3cc(OC)c(OC)c(OC)c3)cc1)CC2	–	–	–
–	> 100	–	550	COc1cc2c(cc1OC)CN(CCc1ccc(-n3nnc(-c4ccc(OC)c(OC)c4OC)n3)cc1)CC2	–	–	–
–	4.33	–	630	COc1cc2c(cc1OC)CN(CCc1ccc(-n3nnnc3-c3cc(OC)c(OC)c(OC)c3)cc1)CC2	–	–	–
–	> 100	–	750	COc1cc2c(cc1OC)CN(CCc1ccc(-n3nnnc3-c3c(OC)ccc4ccccc34)cc1)CC2	–	–	–
4.5	> 100	> 100	90	COc1cc2c(cc1OC)CN(CCc1ccc(-n3nnc(-c4c(OC)ccc5ccccc45)n3)cc1)CC2	~10	~10	–
5.4	> 100	53.6	12	COc1cc2c(cc1OC)CN(CCc1ccc(-n3nnc(/C=C/c4cc(OC)c(OC)c(OC)c4)n3)cc1)CC2	~10	~10	–
–	> 100	–	71	COc1cc2c(cc1OC)CN(CCc1ccc(-c3nnc(-c4cc(OC)c(OC)c(OC)c4)o3)cc1)CC2	–	–	–
6.5	> 100	> 100	440	COc1cc2c(cc1OC)CN(CCc1ccc(-c3nnc(-c4ccc(OC)c(OC)c4OC)o3)cc1)CC2	~10	~10	–
3.3	> 100	> 100	1060	COc1cc2c(cc1OC)CN(CCc1ccc(-n3nnnc3-c3c(OC)c(OC)cc4ccccc34)cc1)CC2	–	–	–
–	> 100	–	260	COc1cc2c(cc1OC)CN(CCc1ccc(-n3nnc(-c4c(OC)c(OC)cc5ccccc45)n3)cc1)CC2	–	–	–
–	> 100	–	950	COc1cc2c(cc1OC)CN(CCc1ccc(-n3nnnc3-c3ccccc3OC)cc1)CC2	–	–	–
–	> 100	–	82	COc1cc2c(cc1OC)CN(CCc1ccc(-n3nnc(-c4ccccc4OC)n3)cc1)CC2	–	–	–
–	> 100	–	140	COc1cc2c(cc1OC)CN(CCc1ccc(-n3nnc(-c4cccc(OC)c4OC)n3)cc1)CC2	–	–	–
–	> 100	–	–	COc1cc2c(cc1OC)CN(CCc1ccc(-n3nnc(-c4c(OC)cccc4OC)n3)cc1)CC2	–	–	–
–	7.49	–	750	COc1cc2c(cc1OC)CN(CCc1ccc(-n3nnnc3-c3ccc(OC)c(OC)c3OC)cc1)CC2	–	–	–
6.3	> 100	> 100	19	COc1cc2c(cc1OC)CN(CCc1ccc(-c3nnc(-c4ccccc4OC)o3)cc1)CC2	~10	~10	64.3
–	> 100	> 100	–	COc1cc2c(cc1OC)CN(CCc1ccc(-c3nnc(-c4c(OC)ccc5ccccc45)o3)cc1)CC2	–	–	–
–	> 100	–	260	COc1cc2c(cc1OC)CN(CCc1ccc(-n3nnc(-c4cc(OC)c(OC)c(OC)c4)n3)cc1)CC2	–	–	–

— ChEMBL document CHEMBL5625229 (Eur J Med Chem, 2023)
